Residue numbers refer to the chain shown, from its start.
What was measured:
Settings in all cases: stereoisomer not certain
O2T11 = test system: T1, O2T11
T1 sequence (whole entry): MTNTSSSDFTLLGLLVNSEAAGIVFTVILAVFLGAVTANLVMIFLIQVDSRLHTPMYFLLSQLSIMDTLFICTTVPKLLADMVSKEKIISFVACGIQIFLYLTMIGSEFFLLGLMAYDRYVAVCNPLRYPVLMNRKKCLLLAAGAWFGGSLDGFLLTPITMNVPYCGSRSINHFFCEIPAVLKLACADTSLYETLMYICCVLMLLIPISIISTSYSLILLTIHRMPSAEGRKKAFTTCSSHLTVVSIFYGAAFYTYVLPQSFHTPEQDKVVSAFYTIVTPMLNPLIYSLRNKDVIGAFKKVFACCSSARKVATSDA
How it was run: (§1)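 Assay methods differ from source to source, frequently being transient luciferase assays in mammalian cell lines. For each receptor–molecule pair, the label responsive (active) applies when the original authors judged the measured signal statistically different from baseline, and non-responsive (inactive) applies otherwise.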

O2T27 L36V V134D = test system: T2, O2T27 L36V V134D
T2 sequence (whole entry): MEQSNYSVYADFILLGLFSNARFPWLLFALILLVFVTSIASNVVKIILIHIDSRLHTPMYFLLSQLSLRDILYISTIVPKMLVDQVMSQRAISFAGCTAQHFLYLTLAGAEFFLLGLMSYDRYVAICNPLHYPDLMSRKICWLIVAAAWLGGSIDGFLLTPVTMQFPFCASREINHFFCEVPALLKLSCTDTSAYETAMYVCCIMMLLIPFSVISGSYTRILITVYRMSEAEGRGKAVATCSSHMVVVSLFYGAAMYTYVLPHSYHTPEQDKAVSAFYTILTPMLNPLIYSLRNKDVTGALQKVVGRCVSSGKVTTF
How it was run: as §1

O2T29 Q24R = test system: T3, O2T29 Q24R
T3 sequence (whole entry): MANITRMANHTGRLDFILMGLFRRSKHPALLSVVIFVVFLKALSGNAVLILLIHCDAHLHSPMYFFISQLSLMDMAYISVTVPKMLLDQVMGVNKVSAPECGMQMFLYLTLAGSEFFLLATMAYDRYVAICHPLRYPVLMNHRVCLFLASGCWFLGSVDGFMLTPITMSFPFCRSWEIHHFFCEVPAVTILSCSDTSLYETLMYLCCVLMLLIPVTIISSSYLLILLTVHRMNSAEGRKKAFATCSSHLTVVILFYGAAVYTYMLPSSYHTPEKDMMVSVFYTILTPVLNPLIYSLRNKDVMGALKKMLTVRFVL
How it was run: as §1

O2T33 A169V = test system: T4, O2T33 A169V
T4 sequence (whole entry): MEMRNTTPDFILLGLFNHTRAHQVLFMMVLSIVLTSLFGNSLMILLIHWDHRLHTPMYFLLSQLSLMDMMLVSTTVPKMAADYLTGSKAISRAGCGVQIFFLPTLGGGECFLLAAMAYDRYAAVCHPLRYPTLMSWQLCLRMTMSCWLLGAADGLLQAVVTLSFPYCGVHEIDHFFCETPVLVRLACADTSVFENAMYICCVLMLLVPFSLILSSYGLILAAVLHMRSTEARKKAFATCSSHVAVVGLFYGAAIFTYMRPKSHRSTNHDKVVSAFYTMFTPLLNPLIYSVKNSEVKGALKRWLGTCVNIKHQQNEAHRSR
How it was run: as §1

O2T33 G297E I309L = test system: T5, O2T33 G297E I309L
T5 sequence (whole entry): T4 sequence (whole entry) with V169A, G297E, I309L
How it was run: as §1

O2T34 Q6P R267P = test system: T6, O2T34 Q6P R267P
T6 sequence (whole entry): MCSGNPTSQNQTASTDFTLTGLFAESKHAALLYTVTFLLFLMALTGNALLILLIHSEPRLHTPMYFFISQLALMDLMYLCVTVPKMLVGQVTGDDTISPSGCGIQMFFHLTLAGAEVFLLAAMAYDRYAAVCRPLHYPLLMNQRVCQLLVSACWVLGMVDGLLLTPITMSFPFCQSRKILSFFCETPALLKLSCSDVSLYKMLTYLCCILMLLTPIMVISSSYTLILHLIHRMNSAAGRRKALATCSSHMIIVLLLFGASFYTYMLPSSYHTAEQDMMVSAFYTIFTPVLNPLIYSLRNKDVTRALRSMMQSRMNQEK
How it was run: as §1

O2T34 R267P = test system: T7, O2T34 R267P
T7 sequence (whole entry): T6 sequence (whole entry) with P6Q
How it was run: as §1

O4A47 = test system: T8, O4A47
T8 sequence (whole entry): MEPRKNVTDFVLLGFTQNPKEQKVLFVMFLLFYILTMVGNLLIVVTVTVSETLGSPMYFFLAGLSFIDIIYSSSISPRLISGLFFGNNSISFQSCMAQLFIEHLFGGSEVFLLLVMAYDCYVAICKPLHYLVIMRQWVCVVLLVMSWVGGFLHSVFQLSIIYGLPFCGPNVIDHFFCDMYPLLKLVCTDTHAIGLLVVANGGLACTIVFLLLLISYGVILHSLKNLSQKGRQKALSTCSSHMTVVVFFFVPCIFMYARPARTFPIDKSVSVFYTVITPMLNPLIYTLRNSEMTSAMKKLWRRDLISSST
How it was run: as §1

O4C46 S240F C252Y K288R = test system: O4C46 S240F C252Y K288R
How it was run: as §1

O4F15 A272T = test system: T9, O4F15 A272T
T9 sequence (whole entry): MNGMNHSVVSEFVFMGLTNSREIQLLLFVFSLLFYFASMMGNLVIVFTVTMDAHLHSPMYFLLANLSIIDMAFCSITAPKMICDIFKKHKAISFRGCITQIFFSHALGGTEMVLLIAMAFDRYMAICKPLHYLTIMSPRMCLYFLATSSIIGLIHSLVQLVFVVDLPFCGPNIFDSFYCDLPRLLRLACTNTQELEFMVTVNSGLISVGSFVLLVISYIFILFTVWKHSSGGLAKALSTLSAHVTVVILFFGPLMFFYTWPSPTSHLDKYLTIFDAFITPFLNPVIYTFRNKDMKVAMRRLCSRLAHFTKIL
How it was run: as §1

O4F15 S149F = test system: T10, O4F15 S149F
T10 sequence (whole entry): T9 sequence (whole entry) with S149F, T272A
How it was run: as §1

O4F17 [1] = test system: T11, O4F17
T11 sequence (whole entry): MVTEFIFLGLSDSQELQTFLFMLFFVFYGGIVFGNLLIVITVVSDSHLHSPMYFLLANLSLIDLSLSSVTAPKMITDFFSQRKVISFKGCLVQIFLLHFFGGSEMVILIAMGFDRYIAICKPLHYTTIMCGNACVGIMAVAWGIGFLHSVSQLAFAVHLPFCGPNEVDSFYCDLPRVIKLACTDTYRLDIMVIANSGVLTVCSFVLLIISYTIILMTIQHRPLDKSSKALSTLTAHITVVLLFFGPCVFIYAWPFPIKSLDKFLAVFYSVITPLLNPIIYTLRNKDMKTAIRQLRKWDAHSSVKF
How it was run: as §1

O4F17 [2] = test system: T12, O4F17; remark: listed apart in the source
T12 sequence (whole entry): T11 sequence (whole entry) with E15G, Q293R
How it was run: as §1

O4F21 F44L = test system: T13, O4F21 F44L
T13 sequence (whole entry): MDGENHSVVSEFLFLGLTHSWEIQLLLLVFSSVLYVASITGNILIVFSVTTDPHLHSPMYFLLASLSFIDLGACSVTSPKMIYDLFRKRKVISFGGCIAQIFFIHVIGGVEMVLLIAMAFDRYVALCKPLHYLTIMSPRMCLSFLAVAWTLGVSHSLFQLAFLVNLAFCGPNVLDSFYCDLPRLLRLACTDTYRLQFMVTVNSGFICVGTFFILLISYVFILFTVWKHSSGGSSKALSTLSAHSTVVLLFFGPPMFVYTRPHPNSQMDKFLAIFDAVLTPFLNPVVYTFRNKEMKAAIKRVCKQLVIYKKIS
How it was run: as §1

O51A7 E8D = test system: T14, O51A7 E8D
T14 sequence (whole entry): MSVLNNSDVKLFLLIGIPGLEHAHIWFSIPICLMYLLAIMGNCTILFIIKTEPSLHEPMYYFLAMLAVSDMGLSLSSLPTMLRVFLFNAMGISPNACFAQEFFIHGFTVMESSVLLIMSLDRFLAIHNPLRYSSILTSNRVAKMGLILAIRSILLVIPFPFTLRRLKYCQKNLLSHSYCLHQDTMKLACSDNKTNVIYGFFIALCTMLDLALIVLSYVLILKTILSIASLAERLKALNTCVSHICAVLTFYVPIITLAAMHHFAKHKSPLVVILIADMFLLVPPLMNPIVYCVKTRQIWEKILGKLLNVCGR
How it was run: as §1

O51B2 C120R C209S P283S = test system: T15, O51B2 C120R C209S P283S
T15 sequence (whole entry): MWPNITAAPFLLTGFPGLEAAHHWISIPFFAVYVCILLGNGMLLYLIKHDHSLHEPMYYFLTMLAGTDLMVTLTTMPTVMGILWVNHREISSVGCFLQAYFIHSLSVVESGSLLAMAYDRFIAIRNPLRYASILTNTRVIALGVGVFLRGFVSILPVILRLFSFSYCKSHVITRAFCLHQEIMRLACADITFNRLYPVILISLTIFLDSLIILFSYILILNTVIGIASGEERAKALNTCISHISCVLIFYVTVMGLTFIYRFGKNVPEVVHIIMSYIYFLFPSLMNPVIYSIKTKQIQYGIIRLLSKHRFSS
How it was run: as §1

O51B4 M147T = test system: T16, O51B4 M147T
T16 sequence (whole entry): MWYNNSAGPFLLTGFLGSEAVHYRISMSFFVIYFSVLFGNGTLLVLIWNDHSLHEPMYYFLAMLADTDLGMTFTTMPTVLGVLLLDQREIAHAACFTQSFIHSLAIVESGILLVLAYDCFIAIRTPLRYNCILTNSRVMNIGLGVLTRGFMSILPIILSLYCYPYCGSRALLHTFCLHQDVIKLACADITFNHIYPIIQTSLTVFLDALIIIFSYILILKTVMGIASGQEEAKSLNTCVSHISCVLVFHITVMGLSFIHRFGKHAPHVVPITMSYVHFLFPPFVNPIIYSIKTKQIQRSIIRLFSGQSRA
How it was run: as §1

O51B4 = test system: T17, O51B4
T17 sequence (whole entry): T16 sequence (whole entry) with V36I
How it was run: as §1

O51B5 G5S I102T P160L = test system: T18, O51B5 G5S I102T P160L
T18 sequence (whole entry): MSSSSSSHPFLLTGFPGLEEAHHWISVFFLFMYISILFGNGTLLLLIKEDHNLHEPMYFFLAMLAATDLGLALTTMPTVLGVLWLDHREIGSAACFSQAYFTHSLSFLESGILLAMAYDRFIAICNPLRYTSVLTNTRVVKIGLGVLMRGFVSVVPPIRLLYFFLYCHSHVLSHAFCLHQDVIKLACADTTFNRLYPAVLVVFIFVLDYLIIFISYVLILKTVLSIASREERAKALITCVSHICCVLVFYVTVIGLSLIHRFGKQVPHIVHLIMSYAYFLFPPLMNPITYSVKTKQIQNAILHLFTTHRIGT
How it was run: as §1

O51D1 I89V = test system: T19, O51D1 I89V
T19 sequence (whole entry): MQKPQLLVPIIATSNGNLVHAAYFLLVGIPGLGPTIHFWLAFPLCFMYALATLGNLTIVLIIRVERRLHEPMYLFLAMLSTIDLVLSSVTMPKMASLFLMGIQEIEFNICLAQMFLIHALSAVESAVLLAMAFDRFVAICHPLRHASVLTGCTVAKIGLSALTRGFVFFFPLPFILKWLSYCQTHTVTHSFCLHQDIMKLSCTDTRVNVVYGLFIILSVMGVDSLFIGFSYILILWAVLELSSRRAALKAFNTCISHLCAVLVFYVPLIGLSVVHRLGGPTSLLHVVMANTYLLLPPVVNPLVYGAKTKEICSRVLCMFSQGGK
How it was run: as §1

Measured: odorant receptor agonist call

CC1=NC(C)C(C)S1 (stereo not drawn)
inactive: all assays above

CCCCCCC=CCCC=O
not listed: O4F15 A272T | O4F15 S149F
inactive: all other assays above

CC1=C(O)C(=O)C(C)O1 (stereo not drawn)
inactive: all assays above

Cc1cnc(C)c(C)n1
inactive: all assays above

CCC1OC(=O)C(O)=C1C (stereo not drawn)
inactive: all assays above

CCCC(S)CCOC(C)=O (stereo not drawn)
inactive: all assays above

CCC1OC(C)=C(O)C1=O (stereo not drawn)
inactive: all assays above

CC1=C(O)C(=O)OC1C (stereo not drawn)
inactive: all assays above
